Assay results taken from publication PMC6557269 (Journal of controlled release : official journal of the …, 2019).
Ends that are not written are not given here. * marks the point of attachment. DTPA = O=C(O)CN(CCN(CC(=O)O)CC(=O)O)CCN(CC(=O)O)CC(=O)*; PEG = 40 kDa poly(ethylene glycol)

Tests used:
TIP1 protein = target: T1, TIP1 protein (Homo sapiens, UniProt O14907); experiment: Surface plasmon resonance; format: binding; settings: SPR BIAcore 2000, TIP1 on CM5 chip, Supplementary figure 1
T1 sequence (O14907 1-124): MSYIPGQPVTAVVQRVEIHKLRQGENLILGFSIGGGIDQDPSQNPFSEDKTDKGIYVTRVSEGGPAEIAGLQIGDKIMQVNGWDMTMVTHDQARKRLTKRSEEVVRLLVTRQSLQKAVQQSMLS

OE33 tumors [1] = experiment: Autoradiography of tumor and muscle sections; format: in vivo, nude mice; settings: phosphor imager plate 16 h, after SPECT imaging
Outline: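 After SPECT, tumors were sectioned at 200 micron, with leg muscle sections as control tissue. Sections were exposed to a phosphor imager plate for 16 h at −20 °C, and the plate was scanned to map microdistribution of the ¹¹¹In-labelled PEG-peptide.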

HT3 tumors [2] = experiment: NanoSPECT/CT imaging, heterotopic cervical tumors; format: in vivo, nude mice
OE33 tumors [3] = format: in vivo, nude mice
OE33 tumors [4] = experiment: NanoSPECT/CT imaging, heterotopic esophageal tumors; format: in vivo, nude mice
A549 tumors = experiment: NanoSPECT/CT imaging, heterotopic lung tumors; format: in vivo; settings: nude mice, 48 h post injection, tumor irradiated 3 x 3 Gy
HT3 tumors [5] = format: in vivo, nude mice
BxPC3 tumors = experiment: NanoSPECT/CT imaging, heterotopic pancreatic tumors; format: in vivo; settings: nude mice, 48 h post injection, tumor irradiated 3 x 3 Gy
D54 tumors = experiment: NanoSPECT/CT imaging, heterotopic glioblastoma tumors; format: in vivo; settings: nude mice, 48 h post injection, tumor irradiated 3 x 3 Gy
[6] = nude mice, i.v. ~500 μCi, 48 h and 72 h post injection, n=3 per group
[7] = right hind limb tumor 3 x 3 Gy vs left sham tumor
[8] = 96 h post injection, gamma counter, n=3 per group

| Substance | binding to immobilized TIP1 (sensogram comparison) (TIP1 protein) | microscopic distribution in OE33 tumor sections (OE33 tumors [1]) | uptake in leg muscle sections (control tissue) (OE33 tumors [1]) | tumor binding by SPECT, HT3 tumors (HT3 tumors [2]; [6]) | effect of irradiating the tumor on tumor binding, HT3 (HT3 tumors [2]; [7]) | tumor uptake in biodistribution vs control peptide, OE33 (OE33 tumors [3]; [8]) | presence in blood and liver, OE33 tumor-bearing mice (OE33 tumors [3]; mouse, in vivo) | tumor binding by SPECT, OE33 tumors (OE33 tumors [4]; [6]) | effect of irradiating the tumor on tumor binding, OE33 (OE33 tumors [4]; [7]) | tumor binding by SPECT/CT, irradiated A549 tumors, compared to PEG-control (A549 tumors) | tumor uptake in biodistribution vs control peptide, HT3 (HT3 tumors [5]; [8]) | presence in blood and liver, HT3 tumor-bearing mice (HT3 tumors [5]; mouse, in vivo) | tumor binding by SPECT/CT, irradiated BxPC3 tumors, compared to PEG-control (BxPC3 tumors) | tumor binding by SPECT/CT, irradiated D54 tumors, compared to PEG-control (D54 tumors) |
| --- | --- | --- | --- | --- | --- | --- | --- | --- | --- | --- | --- | --- | --- | --- |
| HGVIGRV [scrambled peptide, reference compound] | did not show binding | – | – | – | – | – | – | – | – | – | – | – | – | – |
| ^111In-labeled PEG-DTPA-HVGGSSV: DTPA-PEG-HVGGSSV labeled with ^111Indium ({DTPA-PEG}-HVGGSSV; also: 111In chelated by DTPA) | – | even distribution | no peptide uptake | bound | did not affect tumor binding | significantly higher (p<0.001) | observed in the blood and liver | bound | did not affect tumor binding | enhanced binding | significantly higher (p<0.001) | observed in the blood and liver | enhanced binding | enhanced binding |
| mPEG40K-carbonyl-Lys(CHX-A”-DTPA)-AEEAc-Lys(CHX-A”-DTPA)-AEEAc-Trp-Lys(CHX-A”-DTPA)-AEEAc-Gly-Ile-Arg-Leu-Arg-Gly-OH [PEG-HVGGSSV, mPEG40K-carbonyl-Lys(CHX-A”-DTPA)-AEEAc-Lys(CHX-A”-DTPA)-AEEAc-Trp-Lys(CHX-A”-DTPA)-AEEAc-Gly-Ile-Arg-Leu-Arg-Gly-OH trifluoroacetate Salt] | did not alter the binding affinity | – | – | – | – | – | – | – | – | – | – | – | – | – |
